Assay results from different studies.
Protocols differ between the studies behind these lines.
Read-out: enzyme activity
Action: inhibitor
RET: Proto-oncogene tyrosine-protein kinase receptor Ret (RET, Homo sapiens, UniProt P07949)
RET V804L: Proto-oncogene tyrosine-protein kinase receptor Ret (RET, Homo sapiens, UniProt P07949, V804L)

CNCc1ccc(-c2cc(-c3nc(-c4ccc(S(=O)(=O)C(C)C)cc4)cnc3N)on2)cc1 — inhibition (RET; 2 µM): 42%
COc1cc2ncnc(Nc3ccc(Oc4ccccc4)c(C)c3C)c2cc1OC — inhibition (RET V804L; 1 µM): 2%
CNC(=O)c1cc2c(Oc3ccc(NC(=O)C4(C(=O)Nc5ccc(F)cc5)CC4)cc3)ccnc2cc1OC — inhibition (RET; radiometric; 1 µM): 98%
COc1cc2nccc(Oc3ccc(NC(=O)c4c5n(n(-c6ccc(F)cc6)c4=O)CCCC5)cc3)c2cc1OC — inhibition (RET; 0.1 µM): 15%
CC/C(=N\NC(=O)NCc1cccc(O)c1)c1ccc(O)c(C)c1O — inhibition (RET; 0.1 µM): 0.2%
COc1cc2ncnc(Nc3ccc(Oc4ccccc4)cc3C)c2cc1OC — inhibition (Proto-oncogene tyrosine-protein kinase receptor Ret (RET, Homo sapiens, UniProt P07949, Y791F); 1 µM): 36%
C=CC(=O)Nc1cc(Nc2nccc(Nc3cc(Cl)c(F)cc3C(C)(C)O)n2)c(OC)cc1N1CC[C@@H](N(C)C)C1 — inhibition (RET; 1 µM): 1%
COc1cc(-c2cc(-c3ccc(N4CCNCC4)cc3)cnc2N)cc(OC)c1OC — inhibition (RET V804L; 0.1 µM): 2%
